From ChEMBL document CHEMBL2390828, “Synthesis and biological characterization of spiro[2H-(1,3)-benzoxazine-2,4'-piperidine] based histone deacetylase inhibitors” (Eur J Med Chem, 2013)

Experiments:
[1] = Permeability from apical to basolateral side across human Caco2 cells after 2 hrs by LC-MS analysis; type: ADME, cell-based; details: Caco-2, read-out: permeability
[2] = target: T1, Protein deacetylase HDAC6 (Homo sapiens, UniProt Q9UBN7); experiment: Inhibition of HDAC6 (unknown origin)
T1 sequence (Q9UBN7 whole entry): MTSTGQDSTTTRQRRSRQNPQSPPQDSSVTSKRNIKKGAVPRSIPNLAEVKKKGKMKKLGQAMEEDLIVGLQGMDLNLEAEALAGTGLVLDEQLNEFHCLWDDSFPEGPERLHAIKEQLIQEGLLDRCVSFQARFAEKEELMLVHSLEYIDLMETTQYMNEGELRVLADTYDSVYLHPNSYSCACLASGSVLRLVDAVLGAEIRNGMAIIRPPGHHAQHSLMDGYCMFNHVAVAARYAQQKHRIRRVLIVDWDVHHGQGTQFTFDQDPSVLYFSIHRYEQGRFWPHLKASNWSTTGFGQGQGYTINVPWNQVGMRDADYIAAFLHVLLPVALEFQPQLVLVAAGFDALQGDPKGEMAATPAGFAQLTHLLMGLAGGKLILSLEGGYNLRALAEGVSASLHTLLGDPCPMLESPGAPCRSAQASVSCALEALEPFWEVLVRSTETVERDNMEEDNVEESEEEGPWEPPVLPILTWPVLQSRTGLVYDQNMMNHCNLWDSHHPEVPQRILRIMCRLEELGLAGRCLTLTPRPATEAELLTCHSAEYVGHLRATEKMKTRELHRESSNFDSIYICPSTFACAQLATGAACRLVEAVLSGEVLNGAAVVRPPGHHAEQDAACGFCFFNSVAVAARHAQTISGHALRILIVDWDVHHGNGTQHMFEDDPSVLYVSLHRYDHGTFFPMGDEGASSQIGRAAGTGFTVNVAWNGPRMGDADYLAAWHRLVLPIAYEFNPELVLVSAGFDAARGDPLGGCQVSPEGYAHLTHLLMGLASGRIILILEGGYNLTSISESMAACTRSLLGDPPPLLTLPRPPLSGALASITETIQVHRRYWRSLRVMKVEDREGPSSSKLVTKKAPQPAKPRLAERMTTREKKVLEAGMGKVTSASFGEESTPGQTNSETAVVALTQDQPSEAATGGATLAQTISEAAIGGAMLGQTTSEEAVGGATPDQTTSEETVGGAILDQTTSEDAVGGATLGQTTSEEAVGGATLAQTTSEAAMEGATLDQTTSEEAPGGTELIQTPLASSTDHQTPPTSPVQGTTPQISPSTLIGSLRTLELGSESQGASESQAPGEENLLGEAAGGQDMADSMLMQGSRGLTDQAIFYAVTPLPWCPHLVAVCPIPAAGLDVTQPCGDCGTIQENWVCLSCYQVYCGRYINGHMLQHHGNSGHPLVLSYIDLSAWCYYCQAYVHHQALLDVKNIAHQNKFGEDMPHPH

[3] = target: Histone deacetylase 2 (Homo sapiens, UniProt Q92769); experiment: Inhibition of HDAC2 (unknown origin)
Sequence of Histone deacetylase 2 (Q92769 whole entry): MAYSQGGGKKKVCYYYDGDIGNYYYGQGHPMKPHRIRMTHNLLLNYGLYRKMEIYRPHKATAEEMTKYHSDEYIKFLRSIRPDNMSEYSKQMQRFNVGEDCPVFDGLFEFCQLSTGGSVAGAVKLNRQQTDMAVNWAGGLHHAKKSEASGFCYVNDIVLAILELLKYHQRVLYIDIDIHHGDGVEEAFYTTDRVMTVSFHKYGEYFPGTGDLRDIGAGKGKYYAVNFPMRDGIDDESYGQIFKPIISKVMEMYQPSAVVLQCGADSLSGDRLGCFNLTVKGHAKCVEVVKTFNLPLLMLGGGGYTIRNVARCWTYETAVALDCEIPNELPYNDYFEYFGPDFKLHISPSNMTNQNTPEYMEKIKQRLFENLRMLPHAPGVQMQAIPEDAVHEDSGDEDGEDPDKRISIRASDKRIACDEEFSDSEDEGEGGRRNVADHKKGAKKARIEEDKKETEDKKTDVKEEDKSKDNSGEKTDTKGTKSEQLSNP

[4] = target: Histone deacetylase 3 (Homo sapiens, UniProt O15379); experiment: Inhibition of HDAC3 (unknown origin)
Sequence of Histone deacetylase 3 (O15379 whole entry): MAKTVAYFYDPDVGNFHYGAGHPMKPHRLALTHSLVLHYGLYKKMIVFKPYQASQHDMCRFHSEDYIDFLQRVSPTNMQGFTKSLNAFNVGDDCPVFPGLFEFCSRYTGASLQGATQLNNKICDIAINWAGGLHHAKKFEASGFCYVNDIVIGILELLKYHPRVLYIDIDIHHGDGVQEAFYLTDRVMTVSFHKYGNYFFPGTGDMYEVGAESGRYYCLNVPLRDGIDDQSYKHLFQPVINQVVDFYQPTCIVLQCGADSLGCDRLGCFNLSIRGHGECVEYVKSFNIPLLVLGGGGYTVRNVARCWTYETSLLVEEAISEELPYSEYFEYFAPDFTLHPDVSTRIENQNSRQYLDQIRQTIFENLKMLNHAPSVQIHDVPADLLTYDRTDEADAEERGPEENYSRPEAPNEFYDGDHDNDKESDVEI

[5] = target: Voltage-gated inwardly rectifying potassium channel KCNH2 (Homo sapiens, UniProt Q12809); experiment: Displacement of [3H]astemizole from human ERG channel transfected in HEK293 cells after 60 mins by liquid scintillation counting analysis; type: cell-based
Sequence of Voltage-gated inwardly rectifying potassium channel KCNH2 (Q12809 whole entry): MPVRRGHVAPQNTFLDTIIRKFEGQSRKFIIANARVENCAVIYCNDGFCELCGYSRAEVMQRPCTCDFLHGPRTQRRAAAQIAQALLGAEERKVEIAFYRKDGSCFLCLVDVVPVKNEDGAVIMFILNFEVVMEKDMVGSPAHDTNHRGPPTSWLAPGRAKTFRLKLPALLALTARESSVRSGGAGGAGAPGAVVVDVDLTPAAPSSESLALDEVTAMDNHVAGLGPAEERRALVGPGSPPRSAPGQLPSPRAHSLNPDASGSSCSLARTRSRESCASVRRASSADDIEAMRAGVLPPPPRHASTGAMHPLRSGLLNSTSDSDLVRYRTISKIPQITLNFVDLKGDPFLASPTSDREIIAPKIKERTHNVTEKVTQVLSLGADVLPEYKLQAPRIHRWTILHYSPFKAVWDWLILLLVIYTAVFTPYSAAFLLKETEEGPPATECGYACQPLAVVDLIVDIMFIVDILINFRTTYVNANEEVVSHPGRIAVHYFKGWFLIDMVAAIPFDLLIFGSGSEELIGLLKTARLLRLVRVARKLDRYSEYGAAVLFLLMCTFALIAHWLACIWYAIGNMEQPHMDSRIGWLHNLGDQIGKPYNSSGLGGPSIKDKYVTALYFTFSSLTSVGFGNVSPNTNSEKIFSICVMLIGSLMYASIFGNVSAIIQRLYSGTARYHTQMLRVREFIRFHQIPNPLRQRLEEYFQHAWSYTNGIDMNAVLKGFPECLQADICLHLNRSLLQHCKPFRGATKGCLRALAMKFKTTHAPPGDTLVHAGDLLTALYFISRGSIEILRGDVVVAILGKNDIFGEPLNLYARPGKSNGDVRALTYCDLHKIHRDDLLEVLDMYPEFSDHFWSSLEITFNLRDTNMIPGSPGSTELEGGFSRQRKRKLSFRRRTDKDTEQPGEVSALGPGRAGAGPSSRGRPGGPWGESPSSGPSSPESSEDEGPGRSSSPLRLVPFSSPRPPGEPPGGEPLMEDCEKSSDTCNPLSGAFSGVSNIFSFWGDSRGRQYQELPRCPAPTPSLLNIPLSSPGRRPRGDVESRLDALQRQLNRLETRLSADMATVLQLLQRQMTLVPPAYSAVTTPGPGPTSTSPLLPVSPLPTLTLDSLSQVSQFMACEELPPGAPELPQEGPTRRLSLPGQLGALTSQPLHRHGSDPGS

[6] = Metabolic stability in human liver microsomes after 30 mins by LC-MS/MS analysis; type: ADME, Microsome; details: read-out: Stability
Summary of the method: (§1)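 Compounds were incubated with mouse or human liver microsomal preparation for 30 min at 37 °C. The reaction was stopped with CH3CN. Unmetabolized compound was quantified by LC-MS/MS in MRM mode and reported as percent remaining. Replicates n ≥ 2, mean values given.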

[7] = Metabolic stability in mouse liver microsomes after 30 mins by LC-MS/MS analysis; type: ADME, Microsome; details: read-out: Stability; summary of the method: as §1
[8] = test system: Mus musculus; experiment: Cmax in CD1 mouse at 15 mg/kg, po; details: mouse, in vivo
[9] = Oral bioavailability in CD1 mouse at 15 mg/kg; details: in vivo

Papp A→B at 2 h [1]: 5.6 ×10⁻⁶ cm/s
IC50 [2]: 103 nM
IC50 [3]: 270 nM
IC50 [4]: 65 nM
remaining at 0.5 h [6]: 55%
remaining at 0.5 h [7]: 32%
Cmax [8]: 823 nM
bioavailability [9]: 31.5%
SMILES: O=C(/C=C/c1ccc2c(c1)C(=O)CC1(CCN(Cc3ccccc3)CC1)O2)NO
IC50 [5]: 3810 nM
